Screening data deposited in PubChem by several laboratories.
ATG4B inhibitor: ATG4B protease inhibitors, primary screen, biochemical, fluorescence, uHTS; actives 0.51% (n = 340,000); inhibition, % at 8.33 µM; Cysteine protease ATG4B (Homo sapiens), Q9Y4P1; AID 504462, 2011; ATG4B cleavage of LC3-PLA2, NBD-HPC fluorescence, 1 h; in the data active = inhibition above about 40%
Target sequence (Q9Y4P1 whole entry, looked up): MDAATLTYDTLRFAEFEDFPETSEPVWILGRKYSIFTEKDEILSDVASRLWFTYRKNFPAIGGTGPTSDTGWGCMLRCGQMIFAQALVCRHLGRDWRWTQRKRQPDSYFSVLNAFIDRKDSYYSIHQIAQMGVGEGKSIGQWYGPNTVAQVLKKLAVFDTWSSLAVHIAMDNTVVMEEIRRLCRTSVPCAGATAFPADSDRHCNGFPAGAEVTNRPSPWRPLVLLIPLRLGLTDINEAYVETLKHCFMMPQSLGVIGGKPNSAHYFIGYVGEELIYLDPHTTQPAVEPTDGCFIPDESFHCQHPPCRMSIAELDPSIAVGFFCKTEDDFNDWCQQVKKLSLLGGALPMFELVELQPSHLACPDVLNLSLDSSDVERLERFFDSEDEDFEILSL
UHRF1 binding: UHRF1 methylated DNA binding inhibitors, primary screen, counter-screen for MBD2 inhibitor project, biochemical, TR-FRET, human UHRF1, single concentration | inhibition, % at 4.4 µM | E3 ubiquitin-protein ligase UHRF1 (Homo sapiens), Q96T88 | AID 687016, 2013 | UHRF1 binding to methylated oligo | actives 0.75% (n = 370,000); in the data active = inhibition above about 21%;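 also: UHRF1 SRA domain binding a hemimethylated CpG hairpin DNA probe; 0% = median of test compound wells and 100% = reference inhibitor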
rCAG RNA binder: binders of r(CAG) RNA repeats, primary screen, biochemical, fluorescence. inhibition, % at 3 µM. r(CAG) RNA repeat, TO-PRO-1 dye displacement fluorescence. AID 651821, 2012. actives 1.3% (n = 370,000);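 active = inhibition above the plate cutoff, the mean of all test compounds on that plate plus 3 SD, cut at about 35% in these data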;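 also: 0% = DMSO alone and 100% = 100 µM mitoxantrone as full dye displacement; higher means more dye released from RNA so lower well fluorescence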
LEDGF integ inh: blockers of LEDGF/p75-dependent integrase strand transfer – biochemical, TR-FRET, high throughput, primary screen. HIV-1 integrase (with human LEDGF/p75). TR-FRET IN-LEDGF/p75 DNA integration, Eu/Cy5. inhibition, % at 3.7 µM. actives 0.64% (n = 370,000);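 active = inhibition above the screen-wide mean plus 3 SD, cut at about 13% in these data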;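 also: signal is the Cy5 over europium emission ratio at 671 and 618 nm; 0% = plate median of compound wells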
MBD2 DNA inh: inhibitors of MBD2 binding to methylated DNA, primary screen, biochemical, TR-FRET, DNA-binding domain, human; Methyl-CpG-binding domain protein 2 (Homo sapiens), Q9UBB5; actives 0.31% (n = 370,000); inhibition, % at 4.4 µM; MBD2 binding to methylated oligonucleotide; in the data active = inhibition above about 13%
CSN deneddyl inh: inhibitors of CSN-mediated cullin deneddylation, primary screen, biochemical, fluorescence polarization, uHTS; inhibition, % at 12.5 µM; AID 651999, 2013; actives 0.38% (n = 360,000); COP9 signalosome complex subunit 5 (Homo sapiens), Q92905; Purified CSN, SCF-Nedd8-OG deneddylation;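 active = pattern-corrected inhibition above about 35%, with an unprinted fluorescence ratio check between 0.5 and 1.5, limit read from the data, passing the limit was not always enough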;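 also: 0% = enzyme with substrate and 100% = substrate without enzyme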
Target sequence (Q92905 whole entry, looked up, one chain of several): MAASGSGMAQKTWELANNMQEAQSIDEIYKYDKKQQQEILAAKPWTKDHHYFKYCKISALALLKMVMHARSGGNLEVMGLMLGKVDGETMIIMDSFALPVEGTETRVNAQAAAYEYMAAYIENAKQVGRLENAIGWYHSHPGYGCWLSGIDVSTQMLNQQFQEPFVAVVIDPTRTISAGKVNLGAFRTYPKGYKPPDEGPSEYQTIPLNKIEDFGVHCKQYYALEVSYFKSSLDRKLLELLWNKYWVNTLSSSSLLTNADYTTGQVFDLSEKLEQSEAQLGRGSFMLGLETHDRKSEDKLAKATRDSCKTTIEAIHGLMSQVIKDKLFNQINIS
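Material: human Csn5 produced in HEK293T cells; Input: enzyme 0.24 nM; Reagent: SCFSkp2-Nedd8OG substrate at 10 nM final; Dosing: 12.5 µM compound; Incubation: 90 min reaction at room temperature; Detection: fluorescence polarization of the substrate; Evaluation: % inhibition of substrate cleavage by Csn5; Control set: substrate-only high control, full reaction low control.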
rCAG bind conf: small molecules binding CAG repeat RNA – biochemical, fluorescence, confirmation | shares compounds with rCAG RNA binder | r(CAG) RNA repeat, TO-PRO-1 dye displacement fluorescence | inhibition, % at 3 µM | actives 70% (n = 4,300) | AID 652065, 2013;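 active = inhibition above a per-plate cutoff, the mean inhibition of sample wells plus 3 SD, cut at about 35% in these data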;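 also: loss of TO-PRO-1 fluorescence as compound displaces dye from 1x1 AA loop RNA; 0% = DMSO only wells and 100% = 100 µM mitoxantrone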
DNA CAG counter: displacement of TO-PRO-1 from CAG DNA duplex, counter-screen for rCAG RNA repeat binder project, biochemical, fluorescence, TO-PRO-1 dye, d(CAG) DNA oligo | shares compounds with rCAG RNA binder | d(CAG) DNA oligo TO-PRO-1 dye displacement | inhibition, % at 3 µM | actives 94% (n = 4,300);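 active = inhibition above its plate's cutoff, the mean test-well inhibition plus 3 SD, cut at about 4.8% in these data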;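 also: 0% = DNA dye mix with DMSO and 100% = 100 µM mitoxantrone; hits displace the dye from DNA and so lower well fluorescence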
dCAG dye DR: inhibitors of DNA CAG/GTC TO-PRO-1 complex, dose response, counter-screen for rCAG RNA repeat binder project, biochemical, fluorescence, TO-PRO-1 dye. shares compounds with rCAG RNA binder. DNA CAG/GTC duplex TO-PRO-1 dye displacement fluorescence. IC50, µM. actives 20% (n = 250). AID 686960, 2013; in the data active = IC50 below about 10 µM
Active calls of the source: *; i = inactive; · = not tested or not shown. The list is not random: actives were taken first. Their share in the collection is about 3.1%.

SMILES | ATG4B inhibitor | UHRF1 binding | rCAG RNA binder | LEDGF integ inh | MBD2 DNA inh | CSN deneddyl inh | rCAG bind conf | DNA CAG counter | others
COc1cccc(CN2C(=O)c3ccccc3S2(=O)=O)c1 | -1 | 5 | -2 | -4 | 10 | 1 | · | ·
CCOC(=O)Cc1csc(NC(=O)CSc2nc(-c3ccccc3)c(C#N)c(=O)[nH]2)n1 | 1 | 0 | 64* | 11 | 1 | 4 | 57* | 20*
CCOC(=O)c1c(NC(=O)c2ccc(S(=O)(=O)N3CCOCC3)cc2)sc2c1CC(C)(C)NC2(C)C | 3 | 0 | -3 | 0 | -2 | -3 | · | ·
CCCCCCCCN1C(=O)[C@@H](CC(=O)NCC23CC4CC(CC(C4)C2)C3)C[C@@]2(C(=O)OC)C1=C[C@H](C1CCCC1)O[C@@H]2C | · | 0 | 4 | 2 | 1 | · | · | ·
O=C(CSc1nc2ncccc2[nH]1)N1CCOCC1 | · | 0 | 0 | 2 | 3 | · | · | ·
N#Cc1c(SC(C(=O)O)c2ccccc2)nc2c(c1-c1cccs1)CCCC2 (stereo unspecified) | -1 | 0 | 67* | -2 | 11 | 2 | 74* | 28* | dCAG dye DR=i
CCc1ccc(-n2c(=S)sc3c(=O)n(-c4ccccc4C)c(SCC(=O)O)nc32)cc1 | 1 | 8 | 41* | 0 | -1 | -1 | 44* | 13*
CCOC(=O)c1c(C)c(C(=O)N(C)C2CCCCC2)c(C)n1C | 5 | 0 | -7 | 8 | -2 | -5 | · | ·
CCCCCC(=O)NC1CCCCN(Cc2ccc(Cl)cc2)C1=O (stereo unspecified) | · | 2 | 2 | -2 | 2 | · | · | ·
O=C1/C(=C2\C(=O)N(Cc3ccc(F)cc3)c3ccccc32)SC(=S)N1CCS(=O)(=O)O | -4 | 3 | 75* | -4 | -2 | 1 | 83* | 47*
CCc1cc(=O)oc2cc(C)c(CN3CCCCC3)c(O)c12 | 4 | 7 | 22 | 13 | 6 | 23 | · | ·
O=C(O)c1cccc(S(=O)(=O)N(Cc2ccccc2)c2cccc(C(F)(F)F)c2)c1 | 4 | -1 | 53* | 4 | -10 | 2 | 53* | 12* | dCAG dye DR=>30
CCCC1=NN(C(=O)Cc2ccc(OC)cc2)C(O)(C(F)(F)F)C1 (stereo unspecified) | -2 | 4 | -7 | 4 | -2 | -2 | · | ·
CC(C)(C)c1ccc(C(=O)CC(Sc2ccc(Cl)cc2)C(=O)O)cc1 (stereo unspecified) | 1 | 0 | 41* | -3 | -1 | 5 | 52* | 18*
Cc1ccc(F)cc1NC(=O)c1ccc(NS(=O)(=O)c2ccc(Br)s2)cc1 | -5 | 0 | 41* | 0 | 2 | 0 | 38* | 11*
COc1ccc(C(=O)N2CCC(Oc3cccnc3)CC2)c(OC)c1 | · | -1 | 1 | -2 | 1 | · | · | ·
S=C(NCc1ccccc1)Nc1ccc(Cl)cc1 | 27 | 1 | -1 | -6 | -3 | -1 | · | ·
CCSc1ncc(Cl)c(C(=O)Nc2ccc(S(=O)(=O)Nc3onc(C)c3C)cc2)n1 | -5 | 0 | 54* | 0 | -5 | 0 | 29 | 6.9*
Cc1cc(C(=O)N/N=C/c2cc(Cl)cc([N+](=O)[O-])c2O)c2ccccc2n1 | 26 | -9 | 56* | -10 | -7 | -1 | 53* | 16*
CCCCCNC(=O)c1ccc2c(=O)[nH]c3c(C(=O)NCC4CCCO4)sc(=S)n3c2c1 (stereo unspecified) | 24 | -2 | 59* | -5 | 2 | 5 | 86* | 62*
COC(=O)[C@H]1C[C@@]2(c3ccccc3)c3ccccc3N(S(=O)(=O)c3ccccc3)[C@H]2N1 | · | 6 | 4 | 1 | -1 | · | · | ·
CN(Cc1ccccc1)C(=O)OCc1cn(Cc2cccc(F)c2F)nn1 | · | -1 | -1 | 1 | -2 | · | · | ·
CC(C)Oc1cccc(-c2n[nH]c(=S)n2N=Cc2ccc(O)cc2O)c1 | · | -1 | 16 | 0 | 0 | · | · | ·
O=C(Cn1cc(COc2ccc3ccccc3c2)nn1)NS(=O)(=O)c1cccc(OC(F)F)c1 | · | 1 | 55* | -2 | -3 | 3 | 71* | 23* | dCAG dye DR=9.3*
O=C(O)CC/C(=C/c1cccc(NC(=O)c2ccccc2Cl)c1)c1nc2ccccc2s1 | 20 | -1 | 71* | 4 | -4 | 8 | 75* | 40*
SMILES | ATG4B inhibitor | UHRF1 binding | rCAG RNA binder | LEDGF integ inh | MBD2 DNA inh | CSN deneddyl inh | rCAG bind conf | DNA CAG counter | others
Cc1ccc(-n2c(Cc3cccs3)nnc2SCC(=O)Nc2cccc3ccccc23)cc1 | · | 2 | 7 | 3 | 4 | · | · | ·
CC(=O)Nc1ccc(S(=O)(=O)Nc2nc3ccccc3nc2Nc2ccc(N)cc2)cc1 | 5 | 4 | 42* | 0 | 5 | 83 | 32 | 11*
Oc1ccc(/C=C/c2ccc3cccc(O)c3n2)cc1Br | -5 | 0 | 50* | -4 | 0 | 33 | 29 | 14*
O=C(C=C(O)c1ccc(Cl)cc1)C(=O)NNC(=O)C(O)(c1ccccc1)c1ccccc1 | 14 | -2 | 71* | -1 | -4 | 0 | 36* | 12*
O=C(NC1CCCC1)c1sc(=S)n2c1[nH]c(=O)c1ccccc12 | 17 | -5 | 14 | 3 | 0 | 0 | · | ·
CC(C)(C)c1cc(=O)[nH]c(SCc2ccccc2)n1 | 1 | -1 | 1 | 1 | -1 | -15 | · | ·
